{"source": "ChEMBL document CHEMBL1147200", "about": "“Synthesis, structural characterization, and in vitro antitumor activity of novel N-(6-chloro-1,1-dioxo-1,4,2-benzodithiazin-3-yl)arylsulfonamides” (2007)", "type_in_all_cases": "functional", "key": {"[1]": {"tested_on": "A-427", "experiment": "Cytotoxicity against human A427 cells after 96 hrs", "conditions": "A-427, 96 h", "how_it_was_run": "(§1)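 Cells plated in 96-well format, left 24 h, then given compound continuously for 96 h. Growth read by staining attached viable cells with crystal violet, washing, redissolving bound dye in 70% ethanol and reading OD at 570 nm. GI50 computed from dose–response data of 5 to 7 independent experiments.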"}, "[2]": {"experiment": "Cytotoxicity against human LCLC103H cells after 96 hrs", "conditions": "LCLC-103H", "how_it_was_run": "as §1"}, "[3]": {"tested_on": "MCF7", "experiment": "Cytotoxicity against human MCF7 cells after 96 hrs", "conditions": "MCF7, 96 h", "how_it_was_run": "as §1"}, "[4]": {"tested_on": "5637", "experiment": "Cytotoxicity against human 5637 cells after 96 hrs", "conditions": "Homo sapiens, 5637, 96 h", "how_it_was_run": "as §1"}, "[5]": {"tested_on": "DAN-G", "experiment": "Cytotoxicity against human DANG cells after 96 hrs", "how_it_was_run": "as §1"}, "[6]": {"tested_on": "RT-4", "experiment": "Cytotoxicity against human RT4 cells after 96 hrs", "conditions": "RT-4, 96 h", "how_it_was_run": "as §1"}}, "data": [{"smiles": "O=C(Oc1cccc2cccnc12)c1cc2c(cc1Cl)SC(N(c1ccc(F)cc1)S(=O)(=O)c1ccc(Cl)cc1)=NS2(=O)=O", "values": [{"measurement": "GI50", "setting": "[1]", "result": 3.1, "unit": "µM"}, {"measurement": "GI50", "setting": "[2]", "result": 4.6, "unit": "µM"}, {"measurement": "GI50", "setting": "[3]", "result": 3.2, "unit": "µM"}, {"measurement": "GI50", "setting": "[4]", "result": 6.2, "unit": "µM"}, {"measurement": "GI50", "setting": "[5]", "result": 9.3, "unit": "µM"}, {"measurement": "GI50", "setting": "[6]", "result": "> 20", "unit": "µM"}]}, {"smiles": "COC(=O)c1cc2c(cc1Cl)SC(N(N(C)C)S(=O)(=O)c1ccc(Br)s1)=NS2(=O)=O", "values": [{"measurement": "GI50", "setting": "[1]", "result": 12, "unit": "µM"}, {"measurement": "GI50", "setting": "[2]", "result": 19.1, "unit": "µM"}, {"measurement": "GI50", "setting": "[3]", "result": 10.9, "unit": "µM"}, {"measurement": "GI50", "setting": "[4]", "result": 13.7, "unit": "µM"}, {"measurement": "GI50", "setting": "[5]", "result": 23.7, "unit": "µM"}, {"measurement": "GI50", "setting": "[6]", "result": 18.5, "unit": "µM"}]}, {"smiles": "CCOC(=O)c1cc2c(cc1Cl)SC(N(c1ccccc1)S(=O)(=O)c1ccc(Cl)cc1)=NS2(=O)=O", "values": [{"measurement": "GI50", "setting": "[1]", "result": 11.7, "unit": "µM"}, {"measurement": "GI50", "setting": "[2]", "result": "> 20", "unit": "µM"}, {"measurement": "GI50", "setting": "[3]", "result": 9.8, "unit": "µM"}, {"measurement": "GI50", "setting": "[4]", "result": 14.3, "unit": "µM"}, {"measurement": "GI50", "setting": "[5]", "result": 14.8, "unit": "µM"}, {"measurement": "GI50", "setting": "[6]", "result": "> 20", "unit": "µM"}]}, {"smiles": "CCOC(=O)c1cc2c(cc1Cl)SC(N(c1ccc(OC)cc1)S(=O)(=O)c1ccc(Cl)cc1)=NS2(=O)=O", "values": [{"measurement": "GI50", "setting": "[1]", "result": 11.2, "unit": "µM"}, {"measurement": "GI50", "setting": "[2]", "result": 19.3, "unit": "µM"}, {"measurement": "GI50", "setting": "[3]", "result": 8.1, "unit": "µM"}, {"measurement": "GI50", "setting": "[4]", "result": 11.9, "unit": "µM"}, {"measurement": "GI50", "setting": "[5]", "result": 12.3, "unit": "µM"}, {"measurement": "GI50", "setting": "[6]", "result": 23.1, "unit": "µM"}]}, {"smiles": "CCOC(=O)c1cc2c(cc1Cl)SC(N(c1ccc(OC)cc1)S(=O)(=O)c1ccccc1)=NS2(=O)=O", "values": [{"measurement": "GI50", "setting": "[1]", "result": 7, "unit": "µM"}, {"measurement": "GI50", "setting": "[2]", "result": 9.3, "unit": "µM"}, {"measurement": "GI50", "setting": "[3]", "result": 4.9, "unit": "µM"}, {"measurement": "GI50", "setting": "[4]", "result": 6.5, "unit": "µM"}, {"measurement": "GI50", "setting": "[5]", "result": 7.6, "unit": "µM"}, {"measurement": "GI50", "setting": "[6]", "result": 16.8, "unit": "µM"}]}, {"smiles": "CCOC(=O)c1cc2c(cc1Cl)SC(N(c1ccc(F)cc1)S(=O)(=O)c1ccc(OC)cc1)=NS2(=O)=O", "values": [{"measurement": "GI50", "setting": "[1]", "result": 8.4, "unit": "µM"}, {"measurement": "GI50", "setting": "[2]", "result": 17.5, "unit": "µM"}, {"measurement": "GI50", "setting": "[3]", "result": 5.8, "unit": "µM"}, {"measurement": "GI50", "setting": "[4]", "result": 12.1, "unit": "µM"}, {"measurement": "GI50", "setting": "[5]", "result": 12, "unit": "µM"}, {"measurement": "GI50", "setting": "[6]", "result": 19, "unit": "µM"}]}, {"smiles": "Cc1cc2c(cc1Cl)SC(N(c1ccc(Cl)cc1)S(=O)(=O)c1ccccc1)=NS2(=O)=O", "values": [{"measurement": "GI50", "setting": "[1]", "result": 9.2, "unit": "µM"}, {"measurement": "GI50", "setting": "[2]", "result": 12.4, "unit": "µM"}, {"measurement": "GI50", "setting": "[3]", "result": 8.1, "unit": "µM"}, {"measurement": "GI50", "setting": "[4]", "result": 9.6, "unit": "µM"}, {"measurement": "GI50", "setting": "[5]", "result": 9.9, "unit": "µM"}, {"measurement": "GI50", "setting": "[6]", "result": 22, "unit": "µM"}]}, {"smiles": "Cc1cc2c(cc1Cl)SC(N(N(C)C)S(=O)(=O)c1ccc(Cl)cc1)=NS2(=O)=O", "values": [{"measurement": "GI50", "setting": "[1]", "result": 15.6, "unit": "µM"}, {"measurement": "GI50", "setting": "[2]", "result": "> 20", "unit": "µM"}, {"measurement": "GI50", "setting": "[3]", "result": 12.3, "unit": "µM"}, {"measurement": "GI50", "setting": "[4]", "result": 19.2, "unit": "µM"}, {"measurement": "GI50", "setting": "[5]", "result": 23.5, "unit": "µM"}, {"measurement": "GI50", "setting": "[6]", "result": "> 20", "unit": "µM"}]}, {"smiles": "COC(=O)c1cc2c(cc1Cl)SC(N(N(C)C)S(=O)(=O)c1ccc(Cl)cc1)=NS2(=O)=O", "values": [{"measurement": "GI50", "setting": "[1]", "result": 10.2, "unit": "µM"}, {"measurement": "GI50", "setting": "[2]", "result": 19.6, "unit": "µM"}, {"measurement": "GI50", "setting": "[3]", "result": 8.7, "unit": "µM"}, {"measurement": "GI50", "setting": "[4]", "result": 12.6, "unit": "µM"}, {"measurement": "GI50", "setting": "[5]", "result": 18.7, "unit": "µM"}, {"measurement": "GI50", "setting": "[6]", "result": 18.5, "unit": "µM"}]}, {"smiles": "CCOC(=O)c1cc2c(cc1Cl)SC(N(c1ccc(OC)cc1)S(=O)(=O)c1ccc(Cl)cc1Cl)=NS2(=O)=O", "values": [{"measurement": "GI50", "setting": "[1]", "result": 4.1, "unit": "µM"}, {"measurement": "GI50", "setting": "[2]", "result": 2.8, "unit": "µM"}, {"measurement": "GI50", "setting": "[3]", "result": 2.4, "unit": "µM"}, {"measurement": "GI50", "setting": "[4]", "result": 2.3, "unit": "µM"}, {"measurement": "GI50", "setting": "[5]", "result": 3.1, "unit": "µM"}, {"measurement": "GI50", "setting": "[6]", "result": 6.3, "unit": "µM"}]}, {"smiles": "Cc1cc2c(cc1Cl)SC(N(c1ccccc1Cl)S(=O)(=O)c1ccc(Br)s1)=NS2(=O)=O", "values": [{"measurement": "GI50", "setting": "[1]", "result": 8.2, "unit": "µM"}, {"measurement": "GI50", "setting": "[2]", "result": 11.9, "unit": "µM"}, {"measurement": "GI50", "setting": "[3]", "result": 6.5, "unit": "µM"}, {"measurement": "GI50", "setting": "[4]", "result": 7.5, "unit": "µM"}, {"measurement": "GI50", "setting": "[5]", "result": 9.4, "unit": "µM"}, {"measurement": "GI50", "setting": "[6]", "result": 28.6, "unit": "µM"}]}, {"smiles": "O=C(Oc1cccc2cccnc12)c1cc2c(cc1Cl)SC(N(c1ccc(F)cc1)S(=O)(=O)c1ccc(Br)s1)=NS2(=O)=O", "values": [{"measurement": "GI50", "setting": "[1]", "result": 3.4, "unit": "µM"}, {"measurement": "GI50", "setting": "[2]", "result": 5.3, "unit": "µM"}, {"measurement": "GI50", "setting": "[3]", "result": 3.2, "unit": "µM"}, {"measurement": "GI50", "setting": "[4]", "result": 5.1, "unit": "µM"}, {"measurement": "GI50", "setting": "[5]", "result": 8.2, "unit": "µM"}, {"measurement": "GI50", "setting": "[6]", "result": "> 20", "unit": "µM"}]}]}
